System: MS2 coat protein
Assay: apparent Kd, MS2 coat protein; higher = weaker binding; RNA-MaP array; FMN 200 µM where present
Summary of the method: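 Apparent Kd: the median of filtered binding-curve fits from single clusters. Designs were transcribed on Illumina sequencing-chip clusters by stalled E. coli RNA polymerase and titrated with SNAP-549-labelled MS2 coat protein from 0.7 or 1.5 nM, doubling to 3 µM, in 100 mM Tris-HCl pH 7.5, 80 mM KCl, 4 mM MgCl2, BSA, DTT, yeast tRNA and Tween-20. Each series ran without and then with constant ligand, and green signal was normalised to red-channel RNA signal and control-cluster median Fmax.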

[1] = designed as: OFF switch for flavin mononucleotide, no ligand
[2] = ligand present: flavin mononucleotide, designed as: OFF switch for flavin mononucleotide
[3] = designed as: ON switch for flavin mononucleotide, no ligand
[4] = ligand present: flavin mononucleotide, designed as: ON switch for flavin mononucleotide

Row | Sequence | apparent Kd [1] [nM] | apparent Kd [2] [nM] | apparent Kd [3] [nM] | apparent Kd [4] [nM]
1 | UCAUGUUAGCAGGAUAUGCUAUUUAUUUUUUAUGCAGAAGGGCUUACAUGAGGAUCACCCAUGUGUUAGGUUUU | 41.8 | 21.1 | – | –
2 | GUAGCAUACCGAGGAUAUCUCAAUAAUAAACAAACAUGAGGAUCACCCAUGUGGCGAAAGCCAAGGGAGAAGGCGGAAUGCUAC | – | – | 43.1 | 17.6
3 | GAGUGACAUGAGGAUCACCCAUGUGAGGAUAUCGGACGGACCUAGUUAACUUCCGCCGCGAGAAGGCACAUCGG | 98.7 | 33.8 | – | –
4 | UUCGAGCCAAGGCUCGCGAGUACACAGGAUAUGGAAAGUCACAUGAGGAUCACCCAUGUCCAAAACCAGAAGGGUGAGACUAAG | – | – | – | 70.4
5 | UUUAUUUCGGCAGGAUAUACAUGUAUAUAUAUUCCCUCAUAUCUUAUUACAUGAGGAUCACCCAUGUAGAAGGGCCUUCUUCUC | 206 | 160 | – | –
6 | UUAGAGGAUUAAGGAUAUGCAGAGAGAUUAUGCGCGUCGCGCACAUGAGGAUCACCCAUGUAAGAGCAGAAGGUAACUAUGAUC | 22.8 | 16.4 | – | –
7 | AUUGUAUAGGAAGGAUAUAGAAUAUUAUUUUAACAUGAGGAUCACCCAUGUAACCUUAUGUGUAGCUAGAAGGUCCAUUUAUUA | 99.6 | 150 | – | –
8 | UUGCGACAUGAGGAUCACCCAUGUCAGGAUAUAUUGUAGAAACUGGUUGCGACCAGGCGUAGAAGGGACAUGGC | 28.6 | 37.7 | – | –
9 | UCGGAGUAAGUGAGGAUAUGUGCGCCUUUAAGCGUACAGAAGGCACAUGAGGAUCACCCAUGUGAGGCCUGCCA | 18.9 | 39 | – | –
10 | GCAGAAGUAGUGAGGAUAUGCUCUACCUCGGUAGAGCAGAAGGCACAUGAGGAUCACCCAUGUGAUUCUUCUGC | 26.9 | 158 | – | –
11 | CACCGUUAAAGAGGAUAUCGUACAUGAGGAUCACCCAUGUAAUAAAUGAGAAUUUCGGAUGUAUGCGAGAAGGCUUAAAUCGGC | 52.9 | 48.3 | – | –
12 | AGUUAGAUAGCGAUAUGAUCGAGAGAUCAUGUCGCUAAAUUUAGAAGGACAUGAGGAUCACCCAUGUAGGAUAUGGGAGUAGAA | – | – | 143 | 59.3
13 | GGAUGACAAAGUCAUCCUAAACGAACAUGAGGAUCACCCAUGUAGGAUAUGCAACUCAAAGAGUUGCAGAAGGACAUGUGCCUU | 37.2 | 230 | – | –
14 | AGCUGUGGCCGAGGAUAUACAUUCCUAAUCCAUUGCAAAUAGCGAUGGACAUGAGGAUCACCCAUGUAGAAGGCGGUCUCAGCA | 561 | 163 | – | –
15 | GUCGGAAACGACAAAAGUAUGGAUCCAGAAGGCAUGAUACAUGAGGAUCACCCAUGUCUAAGACAUGAGGAUAUGGAUCCAUAC | – | – | 13.7 | 4.77
16 | UCACGGUAUGUAGGAUAUGCAUAGCAUUGCUAUGCAGAAGGACAUGAGGAUCACCCAUGUAUGUAUUCCAUACUAAUCCCGUGU | 6.15 | 6.09 | – | –
17 | CAUGGACGGUUAGGAUAUGACCUUUAAUGAAAGUCAGAAGGGAUCGCACAUGAGGAUCACCCAUGUCGCAGACUCGGGCGACUU | 14.9 | 21.1 | – | –
18 | ACAUGAGGAUCACCCAUGUGAACAUAGGAUAUUGGUGAUCAGGCGUGUUAUACAGGAUAGGUCUGCGAGAAGGGUGUACGUUGC | – | – | 367 | 71.7
19 | GGACGUAAAGAGAAGGGCUACUGGUUGAAACCUGCGGCCUCUGGAACAUGAGGAUCACCCAUGUAGCAGGAUAUCUUUGCAUCA | 180 | 14.7 | – | –
20 | CGAUAGUGUCGUUAUCCGUAGCGAACAUGAGGAUCACCCAUGUAGGAUAUGUUACUAAACUAGUAACAGAAGGGCGUGAGUCUU | 129 | 161 | – | –
21 | GAAAAGGUAGGAUAUACGAAAAAAAAGGGUAGAAAAAAUACACAUGAGGAUCACCCAUGUAGAAGGACCAAAAG | 31.5 | 130 | – | –
22 | UUUAUGUCAGGAUAUACAUGAGGAUCACCCAUGUAUAUCUUAAAGUAUACAUGGAAAUGUAGAAGGGACGUCCU | 15.1 | 17.1 | – | –
23 | CCUCCACAUUAGGAUAUCGUCACAGAAAUGUGACGAGAAGGAAUGACAUGAGGAUCACCCAUGUUAACGUGAUG | 34.4 | 195 | – | –
24 | UGAUAAUACGUCAGGAUAUGCGUCAUAGAGAAGUGGUAGAAGGGACAUGAGGAUCACCCAUGUUUUGGGUUAUA | 132 | 93.5 | – | –
25 | UUACUCAUGUAAGGAUAUGCAGCCGUUUCGGCUGCAGAAGGUACUAUAAUACAUGAGGAUCACCCAUGUCUUUUUAAAUUAGAC | – | – | 111 | 49.7
26 | AAAUAGUUAGGAUAUACAUGAGGAUCACCCAUGUAGGGUUCAGUCAUGCAGAAAAUGCGUAGAAGGAACUAUCC | 18.4 | 16.7 | – | –
27 | UCCUUGUCCUGAGGAUAUCCGCGGUUCCCAAAAGGAGAAGGCAGGACAUGAGGAUCACCCAUGUACCCAGAGAACGUGCAGAGU | 19.2 | 129 | – | –
28 | AAACAUGUCCGAGGAUAUCUGAGAUUAUUUUCAAGAGAAGGCGGACAUGAGGAUCACCCAUGUCUCUCCUCAUCAACUCCAAAU | 8.61 | 54.5 | – | –

Row | Sequence | apparent Kd [1] [nM] | apparent Kd [2] [nM] | apparent Kd [3] [nM] | apparent Kd [4] [nM]
29 | AGUCGGAGCAGAGGAUAUAUACAUGAGGAUCACCCAUGUAAAUGAAUGAGCUGGAAACAGCAUGUAUAGAAGGCUGCUCCGACA | 113 | 303 | – | –
30 | AGAUGACAAAGUCAUCUCUGACAGACAUGAGGAUCACCCAUGUAGGAUAUGCUACUCAAAGAGUAGCAGAAGGACAUGUGUCUU | 32.3 | 183 | – | –
31 | CAGGGUAGAGGAUAUACGUAGGUACAGAUCUGUGUGAUCCUACAUGAGGAUCACCCAUGUAGAAGGCUAGCCUG | 356 | 39.4 | – | –
32 | UAGUAUCUGCAGGAUAUCAGUGGAAAACACGUAUGAGAAGGGCAGACAUGAGGAUCACCCAUGUAUAGGGUCCG | 81.4 | 206 | – | –
33 | AACUCGUCAGGAUAUGCGCACAGAUAAUACGCUACACAAUUGCAGAAGGGACAUGAGGAUCACCCAUGUAAAUA | 39 | 26.2 | – | –
34 | UAUGUAUUCGUAGGAUAUCCGUUGAAACCGUGUGGAGAAGGACGAACAUGAGGAUCACCCAUGUAUCAUGGUGUAGACAAUUUU | 75.3 | 288 | – | –
35 | UAAUUGUGAGGAUAUUCGUUUUUCUCGGAGACGAGAAGAACGGAGAAGGCACAUGAGGAUCACCCAUGUUCCUU | 18 | 91.7 | – | –
36 | UUUACUUACGAAGGAUAUGGUUACAUGAGGAUCACCCAUGUAUGUAUAAUGAUCUAGUAUUUUAACCAGAAGGUCGUGAUUAUU | 39.3 | 64.6 | – | –
37 | CUCAGCUCGUCAGGAUAUACGUCACUGCUUCGGCAGUGUGGUAAGAUCACAUGAGGAUCACCCAUGUAGAAGGGACGAGCUGAC | 12.7 | 316 | – | –
38 | UUUAAUUAGUAGAAGGACGGAGAGUAAGAAGUCGUAGGAUAUACAUAAGACAUGAGGAUCACCCAUGUGUGUAUGUUGGGUAGG | 6.57 | 7.72 | – | –
39 | UGGAUCAUCGGAGGAUAUCAUGUAUAUACAUGAGGAUCACCCAUGUCGUACGAGAGUACGGAGAUUGAGAAGGCCGAUGAUCCU | – | – | 38.8 | 14.9
40 | GGCUAGUCAGGAUAUACGAACAUGUCAAAAGACGUGAAGGGACAUGAGGAUCACCCAUGUAGAAGGGACUAGCC | 22.8 | 182 | – | –
41 | GCGUUCUUGUAGAAGGUACAUACGACAUCUUAUAAACGCAUGACACAUGAGGAUCACCCAUGUUGUAAGGAUAUACAUGAACGC | – | – | 8.88 | 8.05
42 | ACAUAGCGAGGAUAUACAUGAGGAUCACCCAUGUGGUGGCGGUUACGGUAGGACUAGUGUAGAAGGUGCCAUGG | 418 | 424 | – | –
43 | ACGGCUAACCCAGUUUAAAUCUCAAGAAGGGUACACUGGGCAAGGUACAUGAGGAUCACCCAUGUACAGGAUAUUGAGAUGAGA | 25.6 | 45.4 | – | –
44 | UUGGACGUCGUAGGAUAUGUAGGAUAUUCCUACAUGAGGAUCACCCAUGUUGACAUGGAAGAAGGACAAAAGGACGAUGUCCAU | – | – | 377 | 9.05
45 | UUUACAUGAGGAUCACCCAUGUCUGUCACACGGAGGUGCAAUCAGGAUAUGAUCUCAAGAAUGAAUUAGAAGGGAUAGGGAGGG | – | – | 187 | 234
46 | UUUUAGAUCCGAGGAUAUACAAUCCGGAAACGGUACAUGAGGAUCACCCAUGUAGAAGGCGGAUCUACAGGUACUAAAGUAUUU | 10 | 8.84 | – | –
47 | AAGUCUGGACGAGGAUAUCAGUUGUAUCUAGAUUCAACAUGAGGAUCACCCAUGUUGCAAUAGGGUGAGAAGGCGUUUGGGCAA | – | – | 79.9 | 21.2
48 | AUCGAACAUGAGGAUCACCCAUGUUAGGAUAUUGGAUAGCGCGCUGGUGUAGUGUAUCCAAGAAGGGACUGGUG | 66.5 | 101 | – | –
49 | AACAGCUCGUCAGGAUAUAUUAUAUUUAUAUGGAUUAAUGUACAUGAGGAUCACCCAUGUAGUUAGUAGAAGGGACGAGCUGAA | 8.4 | 10.8 | – | –
50 | UCCACUGCUGAGAAGGGAUACGUCUGGUUCGCAUCAGGAUAUCGAUACAGUGCAGCAUGAGGACAUGAGGAUCACCCAUGUGUC | – | – | 21.6 | 19.3
51 | AAUGUUUUCAUAGGAUAUUGACUUUUAUUUAUUCAAGAAGGAUGAUAACAUGAGGAUCACCCAUGUUAAAAUGGAUUAACUAGU | 16.1 | 26.6 | – | –
52 | ACGUAUAGAGGAUAUAGUGAAUAUUACAUGAGGAUCACCCAUGUUCUUCAAAGUAUAUUUCUAGAAGGCUAAUGAA | 35 | 92.7 | – | –
53 | GUAUCGUAUGUGAGGAUAUAUUUGUCCUUGGAUCUGUAGAAGGCACAUGAGGAUCACCCAUGUCCAAGUGGUCC | 27.6 | 27.7 | – | –
54 | AAUUAACAUGAGGAUCACCCAUGUGAGGAUAUGGUAUUACUUGGACAGCUAUGAUCUACCAGAAGGCACAUCUA | 24.4 | 44.8 | – | –
55 | CCUAGUUGGUAAGGAUAUCCUACACUAUUCUGACCCGUGCAAGCUACAUGAGGAUCACCCAUGUAGGAGAAGGUGCGUCAACGU | 6.97 | 6.82 | – | –
